Measured values taken from ChEMBL document CHEMBL1122506, “Cardiac-slowing amidines containing the 3-thioindone group. Potential antianginal agents” (1983).

Experiments:
Canis familiaris [1] = experiment: Evaluated for the heart rate at dose 2.5 mg/kg in 4 animals by glucagon-induced tachycardia test; format: functional, Canis lupus familiaris
Canis familiaris [2] = experiment: Evaluated for the myocardial depression rating which is barely observable for the given compound in anesthetized, ganglion-blocked dog
Canis familiaris [3] = experiment: Dose required to achieve 50 % of maximal cardiac slowing in triazine tachycardia test in conscious dog; format: functional, Canis lupus familiaris
Procedure, shortened: (§1)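 Triazine tachycardia in conscious dogs: carotid artery and jugular vein catheterized with heparinized saline; 18 h after surgery, triazine vasodilator U20388 12 mg/kg po; about 1 h later, dog in sling with arterial pressure and ECG monitored. Test agent infused iv at 0.8 (mg/kg)/min to 30 mg/kg total. D50 = dose giving 50% of maximal slowing in that animal; ΔHR50 = heart-rate change at D50; CS index = %ΔHR50/D50.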

Canis familiaris [4] = organism: Canis familiaris; experiment: Percent decrease from initial heart rate (percent delta HR50/HR0 x 100) in dogs; format: functional, Canis lupus familiaris; procedure, shortened: as §1
Canis familiaris [5] = experiment: Evaluated for the heart rate at dose 2.5 mg/kg in 6 animals by aminophylline-induced sinus tachycardia test; format: functional, Canis lupus familiaris
Canis familiaris [6] = organism: Canis familiaris; experiment: Cardiac slowing index was measured for potency and efficacy; format: functional, Canis lupus familiaris; procedure, shortened: as §1
Canis familiaris [7] = experiment: Change in heart rate at the above D50 dose in conscious dogs; format: functional, Canis lupus familiaris; procedure, shortened: as §1
Canis familiaris [8] = experiment: Evaluated for the heart rate at dose 5.0 mg/kg in 6 animals by aminophylline-induced sinus tachycardia test; format: functional, Canis lupus familiaris
Canis familiaris [9] = experiment: Evaluated for the heart rate at dose 0.5 mg/kg in 4 animals by poldine tachycardia test; format: functional, Canis lupus familiaris
Procedure, shortened: (§2)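 Poldine tachycardia: dogs prepared surgically as in the triazine method; poldine methyl sulfate 0.5 mg/kg iv, then 30 min later test agent in increasing doses (0.5/1.0/2.5 mg/kg) at 30-min intervals; read-out is the maximum percent decrease in heart rate at each dose.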

Canis familiaris [10] = experiment: Evaluated for the heart rate at dose 2.5 mg/kg in 4 animals by poldine tachycardia test; format: functional, Canis lupus familiaris; procedure, shortened: as §2
Canis familiaris [11] = experiment: Evaluated for the heart rate at dose 1.0 mg/kg in 4 animals by poldine tachycardia test; format: functional, Canis lupus familiaris; procedure, shortened: as §2
Canis familiaris [12] = organism: Canis familiaris; experiment: Relative activity (fraction of the most active compound 24) was determined; format: functional, Canis lupus familiaris
Canis familiaris [13] = experiment: Evaluated for the heart rate at dose 1.0 mg/kg in 6 animals by aminophylline-induced sinus tachycardia test; format: functional, Canis lupus familiaris
Canis familiaris [14] = experiment: Evaluated for the heart rate at dose 5.0 mg/kg in 4 animals by glucagon-induced tachycardia test; format: functional, Canis lupus familiaris
Canis familiaris [15] = experiment: Evaluated for the heart rate at dose 5.0 mg/kg in 4 animals by aminophylline-induced sinus tachycardia test; format: functional, Canis lupus familiaris
Canis familiaris [16] = experiment: Evaluated for the heart rate at dose 2.5 mg/kg in 4 animals by aminophylline-induced sinus tachycardia test; format: functional, Canis lupus familiaris
Canis familiaris [17] = experiment: Evaluated for the heart rate at dose 1.0 mg/kg in 4 animals by glucagon-induced tachycardia test; format: functional, Canis lupus familiaris
Canis familiaris [18] = experiment: Evaluated for the heart rate at dose 1.0 mg/kg in 4 animals by aminophylline-induced sinus tachycardia test; format: functional, Canis lupus familiaris
Canis familiaris [19] = organism: Canis familiaris; experiment: Percent decrease from the initial evaluated heart rate (percent delta HR50/HR0 x 100); format: functional, Canis lupus familiaris; procedure, shortened: as §1
Canis familiaris [20] = experiment: Myocardial depression rating in anesthetized, ganglion-blocked dog; Weak activity.
Canis familiaris [21] = organism: Canis familiaris; experiment: Cardiac slowing index of the compound; format: functional, Canis lupus familiaris; procedure, shortened: as §1
Canis familiaris [22] = experiment: Myocardial depression in anesthetized, ganglion-blocked dog; Moderate activity.
Canis familiaris [23] = experiment: Evaluated for the heart rate at dose 2.5 mg/kg in 3 animals by aminophylline-induced sinus tachycardia test; format: functional, Canis lupus familiaris
Canis familiaris [24] = experiment: Evaluated for the heart rate at dose 1.0 mg/kg in 3 animals by aminophylline-induced sinus tachycardia test; format: functional, Canis lupus familiaris
Canis familiaris [25] = experiment: Evaluated for the heart rate at dose 5.0 mg/kg in 3 animals by aminophylline-induced sinus tachycardia test; format: functional, Canis lupus familiaris
Canis familiaris [26] = organism: Canis familiaris; experiment: Evaluated for the dose required to achieve 50 % of the maximal cardiac slowing in the triazine tachycardia test.; format: functional, Canis lupus familiaris; procedure, shortened: as §1
Canis familiaris [27] = experiment: Evaluated for the myocardial depression rating which is severe for the given compound in anesthetized, ganglion-blocked dog
Canis familiaris [28] = experiment: Evaluated for the myocardial depression rating which is none for the given compound in anesthetized, ganglion-blocked dog
Canis familiaris [29] = experiment: Evaluated for the heart rate at dose 2.5 mg/kg in 5 animals by glucagon-induced tachycardia test; format: functional, Canis lupus familiaris
Canis familiaris [30] = experiment: Evaluated for the heart rate at dose 1.0 mg/kg in 5 animals by glucagon-induced tachycardia test; format: functional, Canis lupus familiaris
Canis familiaris [31] = experiment: Myocardial depression in conscious dog; Moderate activity.; format: functional, Canis lupus familiaris, Myocardium

SMILES	Max decrease in heart rate (Canis familiaris [1]) [%]	D50 (Canis familiaris [3]) [mg/kg]	Delta HR50 (Canis familiaris [4]) [%]	CS index (Canis familiaris [6])	Delta HR50 (Canis familiaris [7]) [beats min-1]	Max decrease in heart rate (Canis familiaris [9]) [%]	Max decrease in heart rate (Canis familiaris [10]) [%]	Max decrease in heart rate (Canis familiaris [11]) [%]	Relative activity (Canis familiaris [12])	Max decrease in heart rate (Canis familiaris [14]) [%]	Max decrease in heart rate (Canis familiaris [17]) [%]	further results
COc1ccc(CC/N=C2/CCCN2C)cc1OC [MIXIDINE]	16	3.3	19.6	5.9	-34	12	35	24	0.18	28	–	MD (Canis familiaris [2]): 1; Max decrease in heart rate (Canis familiaris [5]): 25%; Max decrease in heart rate (Canis familiaris [8]): 33%; Max decrease in heart rate (Canis familiaris [13]): 6%
Cc1[nH]c2ccccc2c1SCC/N=C1\CCCN1C	29	4.5	–	4.5	-34	15	30	25	0.14	42	20	Max decrease in heart rate (Canis familiaris [15]): 34%; Max decrease in heart rate (Canis familiaris [16]): 23%; Max decrease in heart rate (Canis familiaris [18]): 12%; Delta HR50 (Canis familiaris [19]): 20.2%; MD (Canis familiaris [20]): 2.5
CCCCCCCCn1cc(SCC/N=C2\CCCN2C)c2ccccc21	–	7.3	14.8	–	-32	–	–	–	–	–	–	CS index (Canis familiaris [21]): 2; MD (Canis familiaris [22]): 2
CC(C)COCC(CN(Cc1ccccc1)c1ccccc1)N1CCCC1 (stereo not given) [BEPRIDIL]	30	2	14.8	7.4	-30	10	25	18	0.23	45	16	MD (Canis familiaris [2]): 1; Max decrease in heart rate (Canis familiaris [23]): 23%; Max decrease in heart rate (Canis familiaris [24]): 13%; Max decrease in heart rate (Canis familiaris [25]): 39%
CC(C)NCC(O)COc1cccc2ccccc12 (stereo not given) [PROPRANOLOL]	9	–	28.5	4.2	-66	21	38	32	0.13	–	3	Max decrease in heart rate (Canis familiaris [15]): 37%; Max decrease in heart rate (Canis familiaris [16]): 32%; MD (Canis familiaris [22]): 3; Max decrease in heart rate (Canis familiaris [18]): 24%; D50 (Canis familiaris [26]): 6.7 mg/kg
CN1CCC/C1=N\CCC1CNc2ccccc21 (stereo not given)	–	3.5	12.2	3.5	-27	–	–	–	0.13	–	–	MD (Canis familiaris [2]): 1
CN1CCC/C1=N\CCSc1cn(C)c2ccccc12	34	1.2	20.2	16.8	-30	24	47	33	0.52	53	13	Max decrease in heart rate (Canis familiaris [5]): 32%; Max decrease in heart rate (Canis familiaris [8]): 39%; Max decrease in heart rate (Canis familiaris [13]): 22%; MD (Canis familiaris [20]): 2
CCCc1[nH]c2ccccc2c1SCC/N=C1\CCCN1C	–	7.9	29	3.7	-62	–	–	–	0.11	–	–	MD (Canis familiaris [27]): 4
CCn1cc(CC/N=C2/CCCN2C)c2ccccc21	–	0.8	20.2	25.2	-48	–	–	–	0.79	–	–	MD (Canis familiaris [28]): 0
CCn1cc(SCC/N=C2\CCCN2C)c2ccccc21	–	0.8	21.8	27.2	-39	18	47	34	0.85	–	–	Max decrease in heart rate (Canis familiaris [15]): 53%; Max decrease in heart rate (Canis familiaris [16]): 43%; Max decrease in heart rate (Canis familiaris [29]): 46%; Max decrease in heart rate (Canis familiaris [18]): 27%; Max decrease in heart rate (Canis familiaris [30]): 28%; MD (Canis familiaris [20]): 2
CN1CCCC1=NCCCCc1c[nH]c2ccccc12	–	6.1	19	3.1	-50	–	–	–	0.11	–	–	MD (Canis familiaris [28]): 0
CN1CCC/C1=N\CCSc1c[nH]c2ccccc12	20	2.5	20.4	8.2	-40	9	33	22	0.26	28	6	Max decrease in heart rate (Canis familiaris [15]): 39%; Max decrease in heart rate (Canis familiaris [16]): 22%; MD (Canis familiaris [22]): 3; Max decrease in heart rate (Canis familiaris [18]): 10%
CCCc1[nH]c2ccccc2c1SCCNC1=NCCN1C	–	2.1	13.2	6.3	-27	–	–	–	0.2	–	–	MD (Canis familiaris [27]): 4
CN1CCC/C1=N\CCSc1cn(C/C=C/c2ccccc2)c2ccccc12	–	6.1	23.5	3.8	-58	–	–	–	0.12	–	–	MD (Canis familiaris [31]): 3
CN1CCN=C1NCCCCSc1c[nH]c2ccccc12	–	12.6	10.5	0.8	-27	–	–	–	0.03	–	–	MD (Canis familiaris [28]): 0
CCCn1cc(SCC/N=C2\CCCN2C)c2ccccc21	–	1.7	27.4	16.1	-60	–	–	–	0.5	–	–	MD (Canis familiaris [2]): 1
